Data as given in ChEMBL document CHEMBL4145654, “Structure-Based Discovery of CF53 as a Potent and Orally Bioavailable Bromodomain and Extra-Terminal (BET) Bromodomain Inhibitor” (J Med Chem, 2018).

Experiments:
[1] = Plasma concentration in SCID mouse xenografted with human MDA-MB-231 cells at 50 mg/kg administered via oral gavage measured after 6 hrs; format: ADME, organism-based
Method in brief: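 SCID mice carrying MDA-MB-231 tumors dosed orally at 50 mg/kg. Plasma drug level determined by LC-MS/MS (positive-ion MRM, C18 column, formic acid/acetonitrile gradient). Value is the mean from two mice per time point.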

[2] = Drug uptake in tumor of SCID mouse xenografted with human MDA-MB-231 cells at 50 mg/kg administered via oral gavage measured after 6 hrs; format: ADME, organism-based, Neoplasm; settings: read-out: Drug uptake
Method in brief: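 Limited PK in SCID mice bearing MDA-MB-231 tumors, 50 mg/kg given by oral gavage. Plasma and tumor tissue drug levels measured at two time points per compound. Values are the mean of two mice/tumors per time point.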

[3] = AUC in Balb/c mouse at 5 mg/kg, iv by LC-MS/MS analysis; format: ADME, organism-based; settings: in vivo
Method in brief: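 Balb/c mice dosed iv at 5.0 mg/kg or po at 25 mg/kg, compound in vehicle of 20% (v/v) PCP and 70% (v/v) PBS. Serial blood samples taken at 0, 5, 15, 30 min and 1, 2, 4, 6, 8, 24 h. Plasma obtained by centrifugation and stored at −80 °C. Analysis by LC-MS/MS, positive-ion MRM. Parameters from noncompartmental analysis.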

[4] = system: RS4-11; assay: Antitumor activity against human RS4:11 cells xenografted in SCID mouse assessed as tumor growth inhibition at 25 mg/kg administered via oral gavage measured on day 35; format: functional; settings: RS4-11, po, 840 h, read-out: TGI
Method in brief: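 SCID mice were implanted subcutaneously on the dorsal side with 5 × 10⁶ MDA-MB-231 or RS4;11 cells in 50% Matrigel, one tumor per mouse. At ca. 100 mm3, mice were randomized to treatment or vehicle groups and dosed by oral gavage. Tumor volume = L × W²/2. Body weight change tracked. p values by two-tailed unpaired t-test.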

[5] = system: RS4-11; assay: Antitumor activity against human RS4:11 cells xenografted in SCID mouse assessed as tumor growth inhibition at 50 mg/kg administered via oral gavage measured on day 35; format: functional; settings: RS4-11, po, 840 h, read-out: TGI
Method in brief: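 Each SCID mouse received a single dorsal subcutaneous tumor of 5 × 10⁶ RS4;11 or MDA-MB-231 cells in 50% Matrigel. At about 100 mm3, mice were randomised to treatment or vehicle control groups. Dosing was by oral gavage at the stated schedules. Tumor volume was L × W²/2, and body weight was tracked. TGI versus vehicle at end of treatment was tested by unpaired two-tailed t-test.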

[6] = system: Mus musculus; assay: Toxicity in SCID mouse xenografted with human RS4:11 cells assessed as change in body weight at 10 to 50 mg/kg administered via oral gavage measured 2 to 3 times per week during compound dosing and measured weekly post treatment; format: organism-based; settings: in vivo
Method in brief: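 Xenografts raised by subcutaneous dorsal injection of 5 × 10⁶ cells in 50% Matrigel into SCID mice, one tumor per mouse. Mice randomized to treatment or vehicle groups at about 100 mm3 tumor volume. Compounds given by oral gavage at the indicated dose-schedules, with percentage body-weight change tracked alongside tumor volume (L × W²/2).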

[7] = biological target: Bromodomain-containing protein 2 (Homo sapiens, UniProt P25440); assay: Binding affinity to human BRD2 bromodomain 2 (E348 to D455 residues) expressed in bacterial expression system by BROMOscan assay
[8] = biological target: Bromodomain-containing protein 3 (Homo sapiens, UniProt Q15059); assay: Binding affinity to human BRD3 bromodomain 1 (P24 to E144 residues) expressed in bacterial expression system by BROMOscan assay
[9] = biological target: Bromodomain-containing protein 4 (Homo sapiens, UniProt O60885); assay: Binding affinity to human BRD4 bromodomain 1 (N44 to E168 residues) expressed in bacterial expression system by BROMOscan assay
[10] = biological target: Bromodomain testis-specific protein (Homo sapiens, UniProt Q58F21); assay: Binding affinity to human BRDT bromodomain 1 (N21 to E137 residues) expressed in bacterial expression system by BROMOscan assay
[11] = biological target: ATPase family AAA domain-containing protein 2B (Homo sapiens, UniProt Q9ULI0); assay: Binding affinity to human ATAD2B (Q955 to R1082 residues) expressed in bacterial expression system by BROMOScan assay
[12] = biological target: Bromodomain-containing protein 8 (Homo sapiens, UniProt Q9H0E9); assay: Inhibition of BRD8 bromodomain 2 (unknown origin) by BROMOScan assay
[13] = biological target: Bromodomain-containing protein 9 (Homo sapiens, UniProt Q9H8M2); assay: Binding affinity to human BRD9 (R130 to V259 residues) expressed in bacterial expression system by BROMOScan assay
[14] = biological target: Peregrin (Homo sapiens, UniProt P55201); assay: Binding affinity to human BRPF1 (E627 to G740 residues) expressed in bacterial expression system by BROMOScan assay
[15] = biological target: Bromodomain and PHD finger-containing protein 3 (Homo sapiens, UniProt Q9ULD4); assay: Binding affinity to human BRPF3 (E588 to G701 residues) expressed in bacterial expression system by BROMOScan assay
[16] = biological target: Nucleosome-remodeling factor subunit BPTF (Homo sapiens, UniProt Q12830); assay: Binding affinity to human FALZ (S2791 to H2911 residues) expressed in bacterial expression system by BROMOScan assay
[17] = biological target: SWI/SNF-related matrix-associated actin-dependent regulator of chromatin subfamily A member 2 (Homo sapiens, UniProt P51531); assay: Binding affinity to human SMARCA2 (S1377 to Q1486 residues) expressed in bacterial expression system by BROMOScan assay
[18] = biological target: Transcription initiation factor TFIID subunit 1-like (Homo sapiens, UniProt Q8IZX4); assay: Binding affinity to human TAF1L bromodomain 2 (Q1523 to D1654 residues) expressed in bacterial expression system by BROMOScan assay
[19] = biological target: Transcription initiation factor TFIID subunit 1 (Homo sapiens, UniProt P21675); assay: Binding affinity to human TAF1 bromodomain 2 (D1521 to D1656 residues) expressed in bacterial expression system by BROMOScan assay
[20] = biological target: Bromodomain and WD repeat-containing protein 1 (Homo sapiens, UniProt Q9NSI6); assay: Binding affinity to human WDR9 bromodomain 2 (A1310 to E1430 residues) expressed in bacterial expression system by BROMOscan assay
[21] = species on record: Homo sapiens; assay: Selectivity index, ratio of Kd for human CECR2 (P423 to D543 residues) to Kd for human BRD4 bromodomain 1 (N44 to E168 residues)
[22] = species on record: Homo sapiens; assay: Selectivity index, ratio of Kd for human EP300 (A1040 to G1161 residues) to Kd for human BRD2 bromodomain 1 (K71 to N194 residues)
[23] = species on record: Homo sapiens; assay: Selectivity index, ratio of Kd for human EP300 (A1040 to G1161 residues) to Kd for human BRD3 bromodomain 2 (G306 to P416 residues)
[24] = species on record: Homo sapiens; assay: Selectivity index, ratio of Kd for human CREBBP (R1081 to G1197 residues) to Kd for human BRD2 bromodomain 2 (E348 to D455 residues)
[25] = species on record: Homo sapiens; assay: Selectivity index, ratio of Kd for human CREBBP (R1081 to G1197 residues) to Kd for human BRD3 bromodomain 1 (P24 to E144 residues)

SWI/SNF-related matrix-associated actin-dependent regulator of chromatin subfamily A member 2, sequence (P51531 whole entry, the tested form may be a part): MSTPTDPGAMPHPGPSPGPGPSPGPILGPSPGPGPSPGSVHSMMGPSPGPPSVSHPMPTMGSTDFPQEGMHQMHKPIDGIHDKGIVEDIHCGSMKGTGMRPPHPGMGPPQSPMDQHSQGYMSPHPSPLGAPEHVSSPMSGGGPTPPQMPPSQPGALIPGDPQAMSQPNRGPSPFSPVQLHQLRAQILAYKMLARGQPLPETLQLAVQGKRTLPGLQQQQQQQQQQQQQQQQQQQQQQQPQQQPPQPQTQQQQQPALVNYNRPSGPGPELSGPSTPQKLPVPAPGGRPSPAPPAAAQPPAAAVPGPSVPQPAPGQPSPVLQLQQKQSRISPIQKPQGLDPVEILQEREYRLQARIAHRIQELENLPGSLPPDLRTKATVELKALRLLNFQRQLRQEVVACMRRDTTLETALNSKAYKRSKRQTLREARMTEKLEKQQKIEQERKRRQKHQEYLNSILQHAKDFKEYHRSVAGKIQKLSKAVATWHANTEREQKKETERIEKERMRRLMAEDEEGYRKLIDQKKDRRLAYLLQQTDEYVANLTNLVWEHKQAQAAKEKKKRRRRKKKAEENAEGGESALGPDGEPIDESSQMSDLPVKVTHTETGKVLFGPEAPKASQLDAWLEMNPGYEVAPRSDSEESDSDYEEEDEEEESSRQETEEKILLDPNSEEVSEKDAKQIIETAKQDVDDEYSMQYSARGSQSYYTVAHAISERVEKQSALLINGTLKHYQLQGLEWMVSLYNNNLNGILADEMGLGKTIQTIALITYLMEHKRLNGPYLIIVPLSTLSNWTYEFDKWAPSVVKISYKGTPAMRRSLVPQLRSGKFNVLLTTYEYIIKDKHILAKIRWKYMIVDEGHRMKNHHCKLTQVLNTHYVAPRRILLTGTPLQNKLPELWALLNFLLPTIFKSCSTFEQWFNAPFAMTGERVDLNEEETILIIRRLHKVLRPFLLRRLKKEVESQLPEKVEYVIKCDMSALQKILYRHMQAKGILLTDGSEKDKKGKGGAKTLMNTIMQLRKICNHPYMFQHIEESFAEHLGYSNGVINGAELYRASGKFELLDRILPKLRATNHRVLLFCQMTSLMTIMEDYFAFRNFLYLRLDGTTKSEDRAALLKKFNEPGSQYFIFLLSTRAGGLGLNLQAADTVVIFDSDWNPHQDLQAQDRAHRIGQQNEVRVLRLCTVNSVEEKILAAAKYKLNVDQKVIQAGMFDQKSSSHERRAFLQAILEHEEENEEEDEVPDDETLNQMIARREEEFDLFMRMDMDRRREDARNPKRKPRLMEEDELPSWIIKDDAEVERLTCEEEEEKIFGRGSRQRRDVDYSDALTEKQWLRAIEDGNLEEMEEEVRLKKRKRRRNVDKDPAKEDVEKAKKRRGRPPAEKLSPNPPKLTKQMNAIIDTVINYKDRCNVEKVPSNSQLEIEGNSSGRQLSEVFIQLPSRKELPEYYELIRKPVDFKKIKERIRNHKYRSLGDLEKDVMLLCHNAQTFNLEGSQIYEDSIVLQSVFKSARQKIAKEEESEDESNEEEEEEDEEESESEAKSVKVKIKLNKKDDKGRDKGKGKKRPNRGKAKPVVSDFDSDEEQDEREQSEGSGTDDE
Transcription initiation factor TFIID subunit 1-like, sequence (Q8IZX4 whole entry, the tested form may be a part): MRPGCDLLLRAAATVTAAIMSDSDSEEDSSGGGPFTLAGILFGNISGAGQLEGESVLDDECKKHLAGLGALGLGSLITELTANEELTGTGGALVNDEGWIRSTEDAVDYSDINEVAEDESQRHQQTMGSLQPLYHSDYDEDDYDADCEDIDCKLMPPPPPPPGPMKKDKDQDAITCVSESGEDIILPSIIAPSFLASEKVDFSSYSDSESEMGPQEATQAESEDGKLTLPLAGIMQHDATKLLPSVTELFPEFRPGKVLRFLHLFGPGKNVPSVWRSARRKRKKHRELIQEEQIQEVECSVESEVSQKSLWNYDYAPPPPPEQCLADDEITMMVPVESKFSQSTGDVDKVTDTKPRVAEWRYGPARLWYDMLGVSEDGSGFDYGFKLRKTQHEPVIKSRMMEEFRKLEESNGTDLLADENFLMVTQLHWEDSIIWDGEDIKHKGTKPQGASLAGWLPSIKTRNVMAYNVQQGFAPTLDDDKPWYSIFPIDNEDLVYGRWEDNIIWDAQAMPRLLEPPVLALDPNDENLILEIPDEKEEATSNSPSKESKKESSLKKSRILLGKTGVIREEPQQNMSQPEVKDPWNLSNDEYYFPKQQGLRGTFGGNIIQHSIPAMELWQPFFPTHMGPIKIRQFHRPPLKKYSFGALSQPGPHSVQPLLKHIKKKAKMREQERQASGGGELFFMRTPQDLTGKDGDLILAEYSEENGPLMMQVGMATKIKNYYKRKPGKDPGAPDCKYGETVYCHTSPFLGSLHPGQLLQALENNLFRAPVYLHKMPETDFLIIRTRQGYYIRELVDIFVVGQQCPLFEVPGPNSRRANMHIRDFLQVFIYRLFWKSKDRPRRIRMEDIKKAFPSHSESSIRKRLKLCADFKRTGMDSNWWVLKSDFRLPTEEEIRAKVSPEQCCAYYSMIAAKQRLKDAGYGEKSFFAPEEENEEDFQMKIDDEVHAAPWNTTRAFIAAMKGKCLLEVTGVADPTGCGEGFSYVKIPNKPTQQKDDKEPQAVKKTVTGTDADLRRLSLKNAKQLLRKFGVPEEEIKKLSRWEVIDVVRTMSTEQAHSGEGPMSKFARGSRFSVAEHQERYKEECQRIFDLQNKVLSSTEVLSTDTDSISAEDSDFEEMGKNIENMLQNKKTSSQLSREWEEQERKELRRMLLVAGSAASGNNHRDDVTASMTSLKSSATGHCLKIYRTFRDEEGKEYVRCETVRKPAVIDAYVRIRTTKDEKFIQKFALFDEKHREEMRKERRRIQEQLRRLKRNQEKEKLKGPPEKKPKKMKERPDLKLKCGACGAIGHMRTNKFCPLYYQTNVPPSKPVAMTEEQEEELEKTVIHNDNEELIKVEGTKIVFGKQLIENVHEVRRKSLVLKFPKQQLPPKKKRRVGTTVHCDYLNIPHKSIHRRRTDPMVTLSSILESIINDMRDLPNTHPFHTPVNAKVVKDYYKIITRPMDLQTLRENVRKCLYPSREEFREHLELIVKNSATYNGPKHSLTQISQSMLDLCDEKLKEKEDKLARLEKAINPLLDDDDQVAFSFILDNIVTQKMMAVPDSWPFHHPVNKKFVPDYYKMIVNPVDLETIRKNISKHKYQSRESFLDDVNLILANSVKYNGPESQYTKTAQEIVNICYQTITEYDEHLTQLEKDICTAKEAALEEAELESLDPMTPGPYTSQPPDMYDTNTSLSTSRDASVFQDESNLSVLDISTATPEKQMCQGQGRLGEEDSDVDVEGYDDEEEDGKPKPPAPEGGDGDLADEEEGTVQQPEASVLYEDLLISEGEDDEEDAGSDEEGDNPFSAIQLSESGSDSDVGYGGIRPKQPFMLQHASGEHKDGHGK
Peregrin, sequence (P55201 whole entry, the tested form may be a part): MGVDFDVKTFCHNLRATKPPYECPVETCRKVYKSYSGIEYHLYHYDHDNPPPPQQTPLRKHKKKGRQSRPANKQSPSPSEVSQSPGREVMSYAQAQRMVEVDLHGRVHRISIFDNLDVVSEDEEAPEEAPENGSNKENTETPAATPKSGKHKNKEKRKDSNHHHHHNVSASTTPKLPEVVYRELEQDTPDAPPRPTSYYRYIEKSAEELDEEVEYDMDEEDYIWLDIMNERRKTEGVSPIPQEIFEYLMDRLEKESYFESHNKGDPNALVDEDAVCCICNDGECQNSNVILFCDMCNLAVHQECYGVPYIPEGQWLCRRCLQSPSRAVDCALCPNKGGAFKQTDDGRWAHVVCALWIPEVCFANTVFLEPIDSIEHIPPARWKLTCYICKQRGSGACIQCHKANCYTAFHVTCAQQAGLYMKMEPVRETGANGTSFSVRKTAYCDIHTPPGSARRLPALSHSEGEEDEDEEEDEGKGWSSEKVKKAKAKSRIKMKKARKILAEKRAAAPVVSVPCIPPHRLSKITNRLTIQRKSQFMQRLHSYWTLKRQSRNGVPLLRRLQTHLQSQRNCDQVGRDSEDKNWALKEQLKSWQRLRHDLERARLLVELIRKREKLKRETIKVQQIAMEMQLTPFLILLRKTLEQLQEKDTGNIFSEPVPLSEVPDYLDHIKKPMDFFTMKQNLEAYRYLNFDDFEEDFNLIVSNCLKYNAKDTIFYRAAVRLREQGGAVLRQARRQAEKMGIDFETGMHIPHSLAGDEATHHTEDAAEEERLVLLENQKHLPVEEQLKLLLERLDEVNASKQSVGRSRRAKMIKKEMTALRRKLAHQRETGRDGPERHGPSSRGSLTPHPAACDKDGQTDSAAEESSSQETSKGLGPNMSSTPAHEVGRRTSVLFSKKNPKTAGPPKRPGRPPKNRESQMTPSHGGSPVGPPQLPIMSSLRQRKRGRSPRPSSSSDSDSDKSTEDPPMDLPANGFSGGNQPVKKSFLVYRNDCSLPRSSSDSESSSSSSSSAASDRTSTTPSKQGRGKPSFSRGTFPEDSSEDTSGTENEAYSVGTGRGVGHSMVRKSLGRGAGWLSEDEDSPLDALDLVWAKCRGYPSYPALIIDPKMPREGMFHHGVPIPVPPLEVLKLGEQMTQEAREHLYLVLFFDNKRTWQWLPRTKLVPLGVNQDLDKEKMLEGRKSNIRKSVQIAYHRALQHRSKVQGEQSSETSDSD

concentration at 6 h [1]: 7360 ng/mL
concentration at 6 h [2]: 3670 ng/g
AUC [3]: 9.05 µM·h
Kd [7]: 0.0006 µM
Kd [8]: 0.00052 µM
Kd [9]: 0.0022 µM
Kd [10]: 0.002 µM
Kd [11]: > 5 µM
Kd [12]: > 5 µM
Kd [13]: > 5 µM
Kd [14]: > 4 µM
Kd [15]: > 5 µM
Kd [16]: > 5 µM
Kd [17]: > 5 µM
Kd [18]: > 5 µM
Kd [19]: > 5 µM
Kd [20]: > 5 µM
Selectivity Index [21]: > 50
Selectivity Index [22]: > 50
Selectivity Index [23]: > 50
Selectivity Index [24]: > 20
Selectivity Index [25]: > 20
SMILES: COc1cc2c(cc1-c1c(C)noc1C)[nH]c1nc(C)nc(Nc3cc(C4CC4)nn3C)c12
inhibition in vivo at 25 mg/kg [4]: 49.3%
inhibition in vivo at 50 mg/kg [5]: 72.3%
Activity [6]: Non-Toxic
